Experimental data taken from ChEMBL document CHEMBL4152256, “Structure-activity relationship of new antimalarial 1-aryl-3-susbtituted propanol derivatives: Synthesis, preliminary toxicity profiling, parasite life cycle stage studies, target exploration, and targeted delivery” (Eur J Med Chem, 2018).
pIC50: −log10 of the molar value.

Assays:
[1] = Cytotoxicity against human HepG2A16 cells by MTT assay; type: cell-based; settings: HepG2A16 cells
Method in brief: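 MTT viability assay on HepG2-A16 cells, giving CC50 values.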

Plasmodium falciparum [2] = test: Antiplasmodial activity against chloroquine-sensitive Plasmodium falciparum 3D7 by [3H]-hypoxanthine incorporation assay; type: functional, organism-based; settings: Plasmodium falciparum, 3D7
Method in brief: (§1)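 Blood-stage P. falciparum 3D7 and FCR-3 were tested by a modified [3H]-hypoxanthine incorporation assay. Chloroquine was the reference in all runs.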

[3] = Selectivity index, ratio of CC50 for human HepG2A16 cells by MTT assay to IC50 for multidrug-resistant Plasmodium falciparum FCR-3; type: toxicity; settings: HepG2A16 cells, read-out: Ratio CC50/IC50
Method in brief: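 HepG2-A16 human hepatoma cells were tested by MTT viability assay to give CC50. Blood-stage activity was measured against the multidrug-resistant P. falciparum FCR-3 strain by [3H]-hypoxanthine incorporation to give IC50. SI = CC50 HepG2 / FCR-3 IC50.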

Plasmodium falciparum [4] = test: Antiplasmodial activity against multidrug-resistant Plasmodium falciparum FCR-3 by [3H]-hypoxanthine incorporation assay; type: functional, organism-based, FCR-3/Gambia; settings: Plasmodium falciparum, FCR-3/Gambia; method in brief: as §1

## OC(CCN1CC=C(c2ccc(F)cc2)CC1)c1ccc(Br)cc1 (centres undefined)
[1]
  CC50: 109 µM
Plasmodium falciparum [2]
  pIC50: 5.27
[3]
  selectivity ratio: 41
Plasmodium falciparum [4]
  pIC50: 5.57

## OC(CCN1CCN(c2ccc(C(F)(F)F)cc2)CC1)c1ccc(F)c2ccccc12 (centres undefined)
Plasmodium falciparum [4]
  pIC50: 6.03

## O=[N+]([O-])c1cc(C(F)(F)F)ccc1N1CCN(CCC(O)c2ccc(F)c3ccccc23)CC1 (centres undefined)
Plasmodium falciparum [4]
  pIC50: 5.30

## COc1ccc(C(O)CCN2CCN(c3ccccc3OC)CC2)cc1 (centres undefined)
[1]
  CC50: 371 µM
Plasmodium falciparum [2]
  pIC50: 4.98
[3]
  selectivity ratio: 46
Plasmodium falciparum [4]
  pIC50: 5.10

## O=[N+]([O-])c1ccc(N2CCC(NCCC(O)c3ccc(F)c(Cl)c3)CC2)c(C(F)(F)F)c1 (centres undefined)
[1]
  CC50: 4.61 µM
Plasmodium falciparum [2]
  pIC50: 6.15
[3]
  selectivity ratio: 9
Plasmodium falciparum [4]
  pIC50: 6.29

## OC(CCN1CC=C(c2ccc(F)cc2)CC1)c1ccc(Cl)cc1 (centres undefined)
[1]
  CC50: 110 µM
Plasmodium falciparum [2]
  pIC50: 5.45
[3]
  selectivity ratio: 48
Plasmodium falciparum [4]
  pIC50: 5.64

## OC(CCN1CC=C(c2ccc(F)cc2)CC1)c1ccc(F)c(F)c1 (centres undefined)
[1]
  CC50: 97 µM
Plasmodium falciparum [2]
  pIC50: 5.55
[3]
  selectivity ratio: 48
Plasmodium falciparum [4]
  pIC50: 5.70

## OC(CCN1CC=C(c2ccc(F)cc2)CC1)c1ccc(F)c(Cl)c1 (centres undefined)
[1]
  CC50: 54.1 µM
Plasmodium falciparum [2]
  pIC50: 5.64
[3]
  selectivity ratio: 8
Plasmodium falciparum [4]
  pIC50: 5.15

## COc1ccccc1N1CCN(CCC(O)c2ccc3ccccc3c2)CC1 (centres undefined)
[1]
  CC50: 95 µM
Plasmodium falciparum [2]
  pIC50: 5.39
[3]
  selectivity ratio: 36
Plasmodium falciparum [4]
  pIC50: 5.58

## O=[N+]([O-])c1ccc(N2CCC(NCCC(O)c3ccccc3)CC2)c(C(F)(F)F)c1 (centres undefined)
[1]
  CC50: 27.6 µM
Plasmodium falciparum [2]
  pIC50: 5.35
[3]
  selectivity ratio: 15
Plasmodium falciparum [4]
  pIC50: 5.74
